# ChEMBL document CHEMBL1138245, “Discovery of N1-(6-chloroimidazo[2,1-b][1,3]thiazole-5-sulfonyl)tryptamine as a potent, selective, and orally active 5-HT(6) receptor agonist” (J Med Chem, 2007)
# Activity calls are given as the source filed them. No cut-off for these calls is given here.
# What was measured:
# [1] = Half life in rat at 10 mg/kg, po; type: ADME, organism-based; set-up: dose 10 mg/kg, route oral; settings: in vivo
# [2] = Half life in dog at 1 mg/kg, iv; type: ADME, organism-based, Canis lupus familiaris; set-up: dose 1 mg/kg, route intravenous; settings: in vivo
# [3] = Half life in dog at 5 mg/kg, po; type: ADME, organism-based, Canis lupus familiaris; set-up: dose 5 mg/kg, route oral; settings: in vivo
# [4] = Clearance in rat at 1 mg/kg, iv; type: ADME, organism-based; set-up: dose 1 mg/kg, route intravenous; settings: in vivo
# [5] = Clearance in dog at 1 mg/kg, iv; type: ADME, organism-based, Canis lupus familiaris; set-up: dose 1 mg/kg, route intravenous; settings: in vivo
# [6] = Volume of distribution in rat at 1 mg/kg, iv; type: ADME, organism-based; set-up: dose 1 mg/kg, route intravenous; settings: in vivo, read-out: Vdss
# [7] = Volume of distribution in dog at 1 mg/kg, iv; type: ADME, organism-based, Canis lupus familiaris; set-up: dose 1 mg/kg, route intravenous; settings: in vivo, read-out: Vdss
# [8] = Oral bioavailability in rat at 10 mg/kg; type: ADME, organism-based; settings: in vivo
# [9] = Oral bioavailability in dog at 5 mg/kg; type: ADME, organism-based, Canis lupus familiaris; settings: in vivo
# [10] = Ratio of drug level in brain to plasma in rat at 3 mg/kg, ip or 100 mg/kg, po; type: ADME, organism-based; settings: read-out: BPR
# In short: (§1)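 Rats given a single dose, 3 mg/kg ip or 100 mg/kg oral; drug concentrations measured in plasma and brain at timed points after dosing; brain/plasma concentration ratio calculated.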
# Rattus norvegicus [11] = species: Rattus norvegicus; test: Decrease in water intake in schedule-induced polydipsia rat model; type: functional, organism-based
# Rattus norvegicus [12] = species: Rattus norvegicus; test: Effect on water intake in non-SIP rat model; type: functional, organism-based
# Rattus norvegicus [13] = test: Increase in GABA level in rat frontal cortex at 10 mg/kg, sc; type: functional, organism-based; set-up: dose 10 mg/kg
# In short: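 Frontal cortex extracellular GABA, glutamate and norepinephrine measured in rats after 10 mg/kg sc; in antagonist tests, 5-HT₆ antagonist 10 mg/kg sc given before agonist; comparison with vehicle, significance P < 0.05.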
# [14] = molecular target: Beta-2 adrenergic receptor (Homo sapiens) (UniProt P07550); test: Displacement of radio ligand from beta-2 adrenergic receptor at 100 nM
# [15] = Drug level in Sprague-Dawley rat brain at 3 mg/kg, ip after 2 hrs; type: ADME, organism-based; set-up: dose 3 mg/kg, route intraperitoneal; settings: read-out: Drug uptake
# In short: (§2)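 Rats given a single 3 mg/kg ip or 100 mg/kg oral dose; plasma and brain concentrations measured over time to assess brain/plasma ratio.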
# [16] = Drug level in Sprague-Dawley rat brain at 3 mg/kg, ip after 4 hrs; type: ADME, organism-based; set-up: dose 3 mg/kg, route intraperitoneal; settings: read-out: Drug uptake; in short: as §2
# [17] = Ratio of drug level in brain to plasma in Sprague-Dawley rat at 3 mg/kg, ip after 0.25 hr; type: ADME, organism-based; set-up: dose 3 mg/kg, route intraperitoneal; settings: read-out: BPR; in short: as §1
# [18] = Ratio of drug level in brain to plasma in Sprague-Dawley rat at 3 mg/kg, ip after 0.5 hr; type: ADME, organism-based; set-up: dose 3 mg/kg, route intraperitoneal; settings: read-out: BPR; in short: as §1
# [19] = Ratio of drug level in brain to plasma in Sprague-Dawley rat at 3 mg/kg, ip after 1 hr; type: ADME, organism-based; set-up: dose 3 mg/kg, route intraperitoneal; settings: read-out: BPR; in short: as §1
# [20] = Ratio of drug level in brain to plasma in Sprague-Dawley rat at 3 mg/kg, ip after 2 hrs; type: ADME, organism-based; set-up: dose 3 mg/kg, route intraperitoneal; settings: read-out: BPR; in short: as §1
# [21] = Ratio of drug level in brain to plasma in Sprague-Dawley rat at 3 mg/kg, ip after 4 hrs; type: ADME, organism-based; set-up: dose 3 mg/kg, route intraperitoneal; settings: read-out: BPR; in short: as §1
# [22] = Drug level in Sprague-Dawley rat plasma at 100 mg/kg, po after 0.25 hr; type: ADME, organism-based; set-up: dose 100 mg/kg, route oral; in short: as §2
# [23] = Drug level in Sprague-Dawley rat plasma at 100 mg/kg, po after 0.5 hr; type: ADME, organism-based; set-up: dose 100 mg/kg, route oral; in short: as §2
# [24] = Drug level in Sprague-Dawley rat plasma at 100 mg/kg, po after 1 hr; type: ADME, organism-based; set-up: dose 100 mg/kg, route oral; in short: as §2
# [25] = Drug level in Sprague-Dawley rat plasma at 100 mg/kg, po after 2 hrs; type: ADME, organism-based; set-up: dose 100 mg/kg, route oral; in short: as §2
# [26] = Drug level in Sprague-Dawley rat plasma at 100 mg/kg, po after 4 hrs; type: ADME, organism-based; set-up: dose 100 mg/kg, route oral; in short: as §2
# [27] = Drug level in Sprague-Dawley rat brain at 100 mg/kg, po after 0.25 hr; type: ADME, organism-based; set-up: dose 100 mg/kg, route oral; settings: read-out: Drug uptake; in short: as §2
# [28] = Drug level in Sprague-Dawley rat brain at 100 mg/kg, po after 0.5 hr; type: ADME, organism-based; set-up: dose 100 mg/kg, route oral; settings: read-out: Drug uptake; in short: as §2
# [29] = Drug level in Sprague-Dawley rat brain at 100 mg/kg, po after 1 hr; type: ADME, organism-based; set-up: dose 100 mg/kg, route oral; settings: read-out: Drug uptake; in short: as §2
# [30] = Drug level in Sprague-Dawley rat brain at 100 mg/kg, po after 2 hrs; type: ADME, organism-based; set-up: dose 100 mg/kg, route oral; settings: read-out: Drug uptake; in short: as §2
# [31] = Drug level in Sprague-Dawley rat brain at 100 mg/kg, po after 4 hrs; type: ADME, organism-based; set-up: dose 100 mg/kg, route oral; settings: read-out: Drug uptake; in short: as §2
# [32] = Ratio of drug level in brain to plasma in Sprague-Dawley rat at 100 mg/kg, po after 0.25 hr; type: ADME, organism-based; set-up: dose 100 mg/kg, route oral; settings: read-out: BPR; in short: as §1
# [33] = Ratio of drug level in brain to plasma in Sprague-Dawley rat at 100 mg/kg, po after 0.5 hr; type: ADME, organism-based; set-up: dose 100 mg/kg, route oral; settings: read-out: BPR; in short: as §1
# [34] = Ratio of drug level in brain to plasma in Sprague-Dawley rat at 100 mg/kg, po after 1 hr; type: ADME, organism-based; set-up: dose 100 mg/kg, route oral; settings: read-out: BPR; in short: as §1
# [35] = Ratio of drug level in brain to plasma in Sprague-Dawley rat at 100 mg/kg, po after 2 hrs; type: ADME, organism-based; set-up: dose 100 mg/kg, route oral; settings: read-out: BPR; in short: as §1
# [36] = Ratio of drug level in brain to plasma in Sprague-Dawley rat at 100 mg/kg, po after 4 hrs; type: ADME, organism-based; set-up: dose 100 mg/kg, route oral; settings: read-out: BPR; in short: as §1
# Chain of Beta-2 adrenergic receptor (Homo sapiens) (P07550 whole entry, looked up): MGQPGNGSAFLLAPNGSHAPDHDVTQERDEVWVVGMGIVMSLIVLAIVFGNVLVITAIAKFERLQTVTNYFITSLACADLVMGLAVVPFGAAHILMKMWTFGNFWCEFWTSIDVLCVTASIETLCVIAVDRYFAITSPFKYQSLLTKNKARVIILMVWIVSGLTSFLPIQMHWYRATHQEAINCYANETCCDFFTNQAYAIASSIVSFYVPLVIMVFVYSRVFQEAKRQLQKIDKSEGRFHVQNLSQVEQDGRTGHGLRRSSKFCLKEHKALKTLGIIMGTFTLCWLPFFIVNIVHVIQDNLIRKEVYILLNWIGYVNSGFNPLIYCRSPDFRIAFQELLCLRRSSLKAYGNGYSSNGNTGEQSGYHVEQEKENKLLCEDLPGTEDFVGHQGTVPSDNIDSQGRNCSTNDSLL
compound,measurement,setting,value
NCCc1cn(S(=O)(=O)c2c(Cl)nc3sccn23)c2ccccc12,half-life,[1],3.1 h
same,half-life,[2],2.9 h
same,half-life,[3],6.6 h
same,clearance,[4],123 mL/min/kg
same,clearance,[5],30 mL/min/kg
same,Vd,[6],24 L/kg
same,Vd,[7],7.9 L/kg
same,bioavailability,[8],23%
same,bioavailability,[9],55%
same,Kp,[10],0.1
same,Activity,Rattus norvegicus [11],Dose-dependent effect
same,Activity,Rattus norvegicus [12],inactive
same,Activity,Rattus norvegicus [13],Active
same,Activity,[14],< 50%
same,concentration at 2 h,[15],1.1 ng/mL
same,concentration at 4 h,[16],6 ng/mL
same,Kp at 0.25 h,[17],0.09
same,Kp at 0.5 h,[18],0.17
same,Kp at 1 h,[19],0.68
same,Kp at 2 h,[20],0.33
same,Kp at 4 h,[21],1.39
same,concentration at 0.25 h,[22],120 ng/mL
same,concentration at 0.5 h,[23],356 ng/mL
same,concentration at 1 h,[24],312 ng/mL
same,concentration at 2 h,[25],239 ng/mL
same,concentration at 4 h,[26],372 ng/mL
same,concentration at 0.25 h,[27],12.5 ng/mL
same,concentration at 0.5 h,[28],194 ng/mL
same,concentration at 1 h,[29],45.1 ng/mL
same,concentration at 2 h,[30],59.6 ng/mL
same,concentration at 4 h,[31],98 ng/mL
same,Kp at 0.25 h,[32],0.1
same,Kp at 0.5 h,[33],0.55
same,Kp at 1 h,[34],0.14
same,Kp at 2 h,[35],0.25
same,Kp at 4 h,[36],0.26
